In ChEMBL document CHEMBL5724801, “EUbOPEN Chemogenomics Library - Multiplex” (2024):
Values joined by “and” are separate entries in the source; they are usually repeats but may differ in a detail not shown here. Equal entries are not always repeated.

Tested on: HEK-293T
Assay: Multiplex assay against HEK293T
Format: toxicity, cell-based
Settings: human
How it was run: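 Phenotypes for tubulin, mitochondrial mass and membrane permeability are expressed as per cents of healthy-nucleus cells. Cells were stained live at seeding with Hoechst33342, BioTracker Green Microtubule Cytoskeleton Dye, MitoTracker Red and Annexin V Alexa Fluor 680, then imaged after compound addition on a CQ1 microscope at 37°C and 5% CO2. Machine-learning gating in CellPathfinder separated Hoechst high-intensity objects from normal cells, divided normal cells by nuclear state (healthy, pyknosed, fragmented) and divided pyknosed cells into mitotic or apoptotic.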

[1] = 12 h, 1 µM, compound concentration 1 uM
[2] = 12 h, 10 µM, compound concentration 10 uM
[3] = 24 h, 1 µM, compound concentration 1 uM
[4] = 24 h, 10 µM, compound concentration 10 uM
[5] = 48 h, 1 µM, compound concentration 1 uM
[6] = 48 h, 10 µM, compound concentration 10 uM

Question: How did the “Population Apoptotic (%)” value [1] turn out when `CC(C)(C)c1cc(NC(=O)Nc2ccc(-c3cn4c(n3)sc3cc(OCCN5CCOCC5)ccc34)cc2)no1` [QUIZARTINIB] was run?
Answer: 27% and 34%

Question: What about the “Population Fragmented Nuclei (%)” value [1] of the same compound?
Answer: 5%

Question: What about the “Population Healthy Nuclei (%)” value [1] of the same compound?
Answer: 83% and 80%

Question: And the “Population Hoechst High Intensity Objects (%)” value [1]?
Answer: 10% and 6%

Question: What about the “Population Membrane Permeable-Phenotype (%)” value [1] of the same compound?
Answer: 0%

Question: What about the “Population Mitochondria Different-Phenotype (%)” value [1] of the same compound?
Answer: 40% and 58%

Question: And the “Population Mitotic Cells (%)” value [1]?
Answer: 72% and 65%

Question: What about the “Population Normal (%)” value [1] of the same compound?
Answer: 89% and 93%

Question: What about the “Population Pyknosed Nuclei (%)” value [1] of the same compound?
Answer: 11% and 14%

Question: And the “Population Tubulin-Different-Phenotype (%)” value [1]?
Answer: 35% and 26%

Question: And the “Total Cell Count” value [1]?
Answer: 377 and 345

Question: What about the “Population Apoptotic (%)” value [2] of the same compound?
Answer: 53% and 73%

Question: And the “Population Fragmented Nuclei (%)” value [2]?
Answer: 7%

Question: What about the “Population Healthy Nuclei (%)” value [2] of the same compound?
Answer: 71%

Question: And the “Population Hoechst High Intensity Objects (%)” value [2]?
Answer: 23% and 12%

Question: And the “Population Membrane Permeable-Phenotype (%)” value [2]?
Answer: 0%

Question: What about the “Population Mitochondria Different-Phenotype (%)” value [2] of the same compound?
Answer: 78% and 81%

Question: What about the “Population Mitotic Cells (%)” value [2] of the same compound?
Answer: 46% and 26%

Question: And the “Population Normal (%)” value [2]?
Answer: 76% and 87%

Question: What about the “Population Pyknosed Nuclei (%)” value [2] of the same compound?
Answer: 21%

Question: And the “Population Tubulin-Different-Phenotype (%)” value [2]?
Answer: 68% and 63%

Question: What about the “Total Cell Count” value [2] of the same compound?
Answer: 324 and 293

Question: And the “Population Apoptotic (%)” value [3]?
Answer: 41% and 38%

Question: And the “Population Fragmented Nuclei (%)” value [3]?
Answer: 7% and 5%

Question: And the “Population Healthy Nuclei (%)” value [3]?
Answer: 84%

Question: And the “Population Hoechst High Intensity Objects (%)” value [3]?
Answer: 6% and 4%

Question: And the “Population Membrane Permeable-Phenotype (%)” value [3]?
Answer: 0%

Question: What about the “Population Mitochondria Different-Phenotype (%)” value [3] of the same compound?
Answer: 26% and 40%

Question: And the “Population Mitotic Cells (%)” value [3]?
Answer: 58% and 61%

Question: What about the “Population Normal (%)” value [3] of the same compound?
Answer: 93% and 95%

Question: What about the “Population Pyknosed Nuclei (%)” value [3] of the same compound?
Answer: 7% and 10%

Question: And the “Population Tubulin-Different-Phenotype (%)” value [3]?
Answer: 21% and 17%

Question: What about the “Total Cell Count” value [3] of the same compound?
Answer: 491 and 440

Question: What about the “Population Apoptotic (%)” value [4] of the same compound?
Answer: 62% and 69%

Question: What about the “Population Fragmented Nuclei (%)” value [4] of the same compound?
Answer: 8% and 9%

Question: What about the “Population Healthy Nuclei (%)” value [4] of the same compound?
Answer: 79% and 78%

Question: And the “Population Hoechst High Intensity Objects (%)” value [4]?
Answer: 16% and 9%

Question: What about the “Population Membrane Permeable-Phenotype (%)” value [4] of the same compound?
Answer: 0%

Question: And the “Population Mitochondria Different-Phenotype (%)” value [4]?
Answer: 63% and 75%

Question: And the “Population Mitotic Cells (%)” value [4]?
Answer: 37% and 30%

Question: What about the “Population Normal (%)” value [4] of the same compound?
Answer: 83% and 90%

Question: And the “Population Pyknosed Nuclei (%)” value [4]?
Answer: 12% and 11%

Question: What about the “Population Tubulin-Different-Phenotype (%)” value [4] of the same compound?
Answer: 57% and 50%

Question: What about the “Total Cell Count” value [4] of the same compound?
Answer: 413 and 321

Question: And the “Population Apoptotic (%)” value [5]?
Answer: 21%

Question: And the “Population Fragmented Nuclei (%)” value [5]?
Answer: 12% and 10%

Question: What about the “Population Healthy Nuclei (%)” value [5] of the same compound?
Answer: 80% and 82%

Question: And the “Population Hoechst High Intensity Objects (%)” value [5]?
Answer: 3% and 2%

Question: And the “Population Membrane Permeable-Phenotype (%)” value [5]?
Answer: 2% and 0%

Question: What about the “Population Mitochondria Different-Phenotype (%)” value [5] of the same compound?
Answer: 11% and 24%

Question: And the “Population Mitotic Cells (%)” value [5]?
Answer: 78%

Question: And the “Population Normal (%)” value [5]?
Answer: 96% and 97%

Question: What about the “Population Pyknosed Nuclei (%)” value [5] of the same compound?
Answer: 6%

Question: And the “Population Tubulin-Different-Phenotype (%)” value [5]?
Answer: 15% and 18%

Question: What about the “Total Cell Count” value [5] of the same compound?
Answer: 851 and 566

Question: What about the “Population Apoptotic (%)” value [6] of the same compound?
Answer: 57% and 58%

Question: And the “Population Fragmented Nuclei (%)” value [6]?
Answer: 9% and 11%

Question: What about the “Population Healthy Nuclei (%)” value [6] of the same compound?
Answer: 77% and 73%

Question: What about the “Population Hoechst High Intensity Objects (%)” value [6] of the same compound?
Answer: 9% and 12%

Question: And the “Population Membrane Permeable-Phenotype (%)” value [6]?
Answer: 1% and 0%

Question: What about the “Population Mitochondria Different-Phenotype (%)” value [6] of the same compound?
Answer: 40% and 59%

Question: What about the “Population Mitotic Cells (%)” value [6] of the same compound?
Answer: 42% and 41%

Question: And the “Population Normal (%)” value [6]?
Answer: 90% and 87%

Question: What about the “Population Pyknosed Nuclei (%)” value [6] of the same compound?
Answer: 12% and 14%

Question: What about the “Population Tubulin-Different-Phenotype (%)” value [6] of the same compound?
Answer: 35% and 37%

Question: What about the “Total Cell Count” value [6] of the same compound?
Answer: 583 and 392

Question: With `Nc1nc(CC(=O)Nc2ccc(CCNC[C@H](O)c3ccccc3)cc2)cs1` [MIRABEGRON] as the compound, how does the “Population Apoptotic (%)” value [1] read?
Answer: 22% and 55%

Question: And the “Population Fragmented Nuclei (%)” value [1]?
Answer: 5% and 8%

Question: And the “Population Healthy Nuclei (%)” value [1]?
Answer: 84% and 80%

Question: What about the “Population Hoechst High Intensity Objects (%)” value [1] of the same compound?
Answer: 5%

Question: What about the “Population Membrane Permeable-Phenotype (%)” value [1] of the same compound?
Answer: 0%

Question: What about the “Population Mitochondria Different-Phenotype (%)” value [1] of the same compound?
Answer: 45% and 56%

Question: What about the “Population Mitotic Cells (%)” value [1] of the same compound?
Answer: 77% and 44%

Question: What about the “Population Normal (%)” value [1] of the same compound?
Answer: 94%

Question: What about the “Population Pyknosed Nuclei (%)” value [1] of the same compound?
Answer: 10% and 11%

Question: And the “Population Tubulin-Different-Phenotype (%)” value [1]?
Answer: 19%

Question: What about the “Total Cell Count” value [1] of the same compound?
Answer: 455 and 332

Question: What about the “Population Apoptotic (%)” value [2] of the same compound?
Answer: 32% and 44%

Question: What about the “Population Fragmented Nuclei (%)” value [2] of the same compound?
Answer: 5% and 11%

Question: What about the “Population Healthy Nuclei (%)” value [2] of the same compound?
Answer: 77% and 74%

Question: And the “Population Hoechst High Intensity Objects (%)” value [2]?
Answer: 7% and 8%

Question: What about the “Population Membrane Permeable-Phenotype (%)” value [2] of the same compound?
Answer: 0%

Question: And the “Population Mitochondria Different-Phenotype (%)” value [2]?
Answer: 51% and 64%

Question: What about the “Population Mitotic Cells (%)” value [2] of the same compound?
Answer: 67% and 56%

Question: And the “Population Normal (%)” value [2]?
Answer: 92% and 91%

Question: And the “Population Pyknosed Nuclei (%)” value [2]?
Answer: 17% and 14%

Question: And the “Population Tubulin-Different-Phenotype (%)” value [2]?
Answer: 41% and 29%

Question: And the “Total Cell Count” value [2]?
Answer: 423 and 388

Question: What about the “Population Apoptotic (%)” value [3] of the same compound?
Answer: 28% and 27%

Question: And the “Population Fragmented Nuclei (%)” value [3]?
Answer: 10% and 8%

Question: And the “Population Healthy Nuclei (%)” value [3]?
Answer: 80% and 83%

Question: And the “Population Hoechst High Intensity Objects (%)” value [3]?
Answer: 2% and 3%

Question: What about the “Population Membrane Permeable-Phenotype (%)” value [3] of the same compound?
Answer: 0%

Question: What about the “Population Mitochondria Different-Phenotype (%)” value [3] of the same compound?
Answer: 30% and 41%

Question: And the “Population Mitotic Cells (%)” value [3]?
Answer: 71% and 72%

Question: And the “Population Normal (%)” value [3]?
Answer: 97% and 96%

Question: What about the “Population Pyknosed Nuclei (%)” value [3] of the same compound?
Answer: 9% and 7%

Question: And the “Population Tubulin-Different-Phenotype (%)” value [3]?
Answer: 14% and 13%

Question: What about the “Total Cell Count” value [3] of the same compound?
Answer: 635 and 390

Question: What about the “Population Apoptotic (%)” value [4] of the same compound?
Answer: 31% and 35%

Question: And the “Population Fragmented Nuclei (%)” value [4]?
Answer: 8% and 9%

Question: And the “Population Healthy Nuclei (%)” value [4]?
Answer: 77% and 82%

Question: And the “Population Hoechst High Intensity Objects (%)” value [4]?
Answer: 4% and 5%

Question: And the “Population Membrane Permeable-Phenotype (%)” value [4]?
Answer: 0%

Question: What about the “Population Mitochondria Different-Phenotype (%)” value [4] of the same compound?
Answer: 32% and 49%

Question: And the “Population Mitotic Cells (%)” value [4]?
Answer: 68% and 64%

Question: What about the “Population Normal (%)” value [4] of the same compound?
Answer: 95% and 94%

Question: What about the “Population Pyknosed Nuclei (%)” value [4] of the same compound?
Answer: 13% and 7%

Question: And the “Population Tubulin-Different-Phenotype (%)” value [4]?
Answer: 23%

Question: And the “Total Cell Count” value [4]?
Answer: 552 and 524

Question: What about the “Population Apoptotic (%)” value [5] of the same compound?
Answer: 18% and 28%

Question: And the “Population Fragmented Nuclei (%)” value [5]?
Answer: 13% and 17%

Question: What about the “Population Healthy Nuclei (%)” value [5] of the same compound?
Answer: 80% and 76%

Question: What about the “Population Hoechst High Intensity Objects (%)” value [5] of the same compound?
Answer: 1% and 0%

Question: What about the “Population Membrane Permeable-Phenotype (%)” value [5] of the same compound?
Answer: 1%

Question: And the “Population Mitochondria Different-Phenotype (%)” value [5]?
Answer: 14% and 21%

Question: And the “Population Mitotic Cells (%)” value [5]?
Answer: 81% and 71%

Question: And the “Population Normal (%)” value [5]?
Answer: 98% and 99%

Question: What about the “Population Pyknosed Nuclei (%)” value [5] of the same compound?
Answer: 5%

Question: What about the “Population Tubulin-Different-Phenotype (%)” value [5] of the same compound?
Answer: 10%

Question: What about the “Total Cell Count” value [5] of the same compound?
Answer: 1141 and 662

Question: And the “Population Apoptotic (%)” value [6]?
Answer: 26% and 28%

Question: And the “Population Fragmented Nuclei (%)” value [6]?
Answer: 12%

Question: And the “Population Healthy Nuclei (%)” value [6]?
Answer: 78% and 80%

Question: And the “Population Hoechst High Intensity Objects (%)” value [6]?
Answer: 3% and 2%

Question: And the “Population Membrane Permeable-Phenotype (%)” value [6]?
Answer: 0%

Question: And the “Population Mitochondria Different-Phenotype (%)” value [6]?
Answer: 25% and 30%

Question: What about the “Population Mitotic Cells (%)” value [6] of the same compound?
Answer: 73% and 71%

Question: And the “Population Normal (%)” value [6]?
Answer: 96% and 97%

Question: And the “Population Pyknosed Nuclei (%)” value [6]?
Answer: 8% and 6%

Question: What about the “Population Tubulin-Different-Phenotype (%)” value [6] of the same compound?
Answer: 16% and 15%

Question: What about the “Total Cell Count” value [6] of the same compound?
Answer: 818 and 750
